Compounds with a hit are over-represented: about 2.5% of the library has one in this group of screens.
HKDC1 inh – inhibitors of human hexokinase HKDC1. Q2TB90. recombinant HKDC1, G6PDH/diaphorase resazurin coupled fluorescence. inhibition, % at 20 µM. hit rate 0.16% among 340,000;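 active = inhibition above about 35% when tested at 20 µM, limit read from the data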
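Material – in-house recombinant HK5 (HKDC1) enzyme · Quantity – HKDC1 at 5 µg/mL · Buffer or medium – pH 8.0 Tris buffer with 10 mM MgCl2 · Reagent – glucose with 1 mM ATP · Dosing – single 20 µM dose · Times – reaction time 90 min, room temperature, protected from light · Technique – resorufin fluorescence at 613 nm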
Tb hexokinase – T. brucei hexokinase 1 inhibition; recombinant TbHK1, G6PDH-coupled NADH A340; inhibition, % at 10 µM; hit rate 0.11% among 220,000; AID 1430;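 active = inhibition of 50% or more in the single-dose primary screen; inactive = inhibition below 50%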
EP2 modulator – modulators of human EP2 prostaglandin E2 receptor. AID 940. induction, % at 25 µM. EP2-expressing cells, cAMP HTRF FRET, PGE2 co-stimulation. hit rate 0.83% among 260,000;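 active = compounds whose cAMP rise, as percent of the full-agonist control response, exceeds 60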;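 note: rat C6 glioma line stably carrying human EP2 under a CMV promoter; the protocol text gives 20 µM as final concentration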
Target sequence (P43116 whole entry, looked up): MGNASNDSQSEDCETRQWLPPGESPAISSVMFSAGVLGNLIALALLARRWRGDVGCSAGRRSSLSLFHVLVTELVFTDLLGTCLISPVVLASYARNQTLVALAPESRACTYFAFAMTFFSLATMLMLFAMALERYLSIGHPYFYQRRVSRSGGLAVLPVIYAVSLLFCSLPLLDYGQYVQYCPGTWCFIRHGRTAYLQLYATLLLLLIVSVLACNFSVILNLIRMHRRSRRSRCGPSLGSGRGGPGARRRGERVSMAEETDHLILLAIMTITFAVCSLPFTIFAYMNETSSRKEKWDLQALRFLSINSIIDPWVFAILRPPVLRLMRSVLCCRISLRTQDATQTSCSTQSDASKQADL
PfG6PD inh – PfG6PD (Plasmodium falciparum) enzyme inhibition; hit rate 0.78% among 350,000; inhibition, % at 20 µM; PfGluPho enzyme, NADPH resazurin-diaphorase fluorescence;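 active = inhibition reaching at least a set limit at 20 µM in the primary screen, cut at about 59% in these data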
PGE2 EP2 inh – blocks the human prostaglandin E2 receptor EP2. C6 glioma cells expressing human EP2, cAMP TR-FRET; cells stimulated with saturating PGE2. inhibition, % at 25 µM. AID 1422. hit rate 0.52% among 260,000;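 active = percent inhibition above 40 after rounding to a whole number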;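 note: rat C6 glioma host cells with rolipram phosphodiesterase inhibitor present; the protocol text gives 20 µM as final concentration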
PHOSPHO1 inh – PHOSPHO1 (human) inhibition; AID 1565; Q8TCT1; hit rate 1.1% among 290,000; inhibition, % at 13.3 µM; recombinant PHOSPHO1, absorbance phosphatase assay; in the data active = inhibition above about 60%
Target sequence (Q8TCT1 whole entry, looked up): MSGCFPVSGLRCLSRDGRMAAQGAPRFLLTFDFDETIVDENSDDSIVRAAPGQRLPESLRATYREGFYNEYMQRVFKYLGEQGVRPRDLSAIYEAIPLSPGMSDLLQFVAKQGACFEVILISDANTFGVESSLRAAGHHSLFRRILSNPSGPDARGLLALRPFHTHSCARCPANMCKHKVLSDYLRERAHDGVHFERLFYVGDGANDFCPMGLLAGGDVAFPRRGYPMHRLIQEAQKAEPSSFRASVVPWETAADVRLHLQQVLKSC
Each line names hits and unclear results; the compound was inactive in the other large screens; ! = a repeat was not active.

CCOc1ccccc1NC(=O)C1OC2OC3(CCCCC3)OC2C2OC3(CCCCC3)OC12 (stereo not drawn)	PGE2 EP2 inh 50 (no result: HKDC1 inh, Tb hexokinase, PfG6PD inh, PHOSPHO1 inh)
CC(O)CNc1nc2ccccc2n1CC(=O)NCC(F)(F)F (stereo not drawn)	PHOSPHO1 inh 73
Cc1nc2ccccc2n1Cc1ccccc1	none (no result: Tb hexokinase, EP2 modulator, PGE2 EP2 inh)
COC(=O)C1=C(C)NC(=O)NC1c1ccc(-c2ccc(C#N)cc2)o1 (stereo not drawn)	none (no result: HKDC1 inh, Tb hexokinase, PfG6PD inh, PHOSPHO1 inh)
CC(=O)Sc1nc(-c2ccccc2)[nH]c1S(=O)(=O)c1ccc(C)cc1	PfG6PD inh 65
COC(=O)c1ccc(Sc2ccc(C)cc2)c(N)c1	none
Cc1ccc(NC(=O)Cn2cnc3sc4c(c3c2=O)CCC(C)C4)cc1 (stereo not drawn)	none (no result: HKDC1 inh, Tb hexokinase, PfG6PD inh, PHOSPHO1 inh)
Cn1c(SCC(=O)c2ccc(O)c(O)c2)nnc1-c1cccs1	PHOSPHO1 inh 62
O=C(c1cc(Cl)cc(Cl)c1)N1CCCCC1	none (no result: HKDC1 inh, Tb hexokinase, PfG6PD inh, PHOSPHO1 inh)
COc1ccc(NC(=O)CSc2ncc(-c3ccc(F)cc3)n2Cc2ccco2)cc1	none
O=c1/c(=C/c2ccco2)sc2nc(-c3ccccc3Br)nn12	PHOSPHO1 inh 98
CCc1nn(CC(=O)NCc2cccnc2)c(=O)c2cc3sccc3n12	none (no result: HKDC1 inh, Tb hexokinase, PfG6PD inh, PGE2 EP2 inh, PHOSPHO1 inh)
O=c1/c(=C/c2ccc(O)c([N+](=O)[O-])c2)sc2nc3ccccc3n12	Tb hexokinase 78
Oc1ccc(-c2n[nH]c(=S)n2Cc2ccccc2)cc1	none
Cc1ccc2nc(-c3ccc(F)cc3)nc(SCC(=O)NCC3CCCO3)c2c1 (stereo not drawn)	none (no result: Tb hexokinase, EP2 modulator, PGE2 EP2 inh)
COc1ccc(-n2c(Cn3nc(C(F)(F)F)cc3C)n[nH]c2=S)cc1	none
CCOCc1nnc(NC(=O)c2cc(Cl)ccc2Cl)s1	none (no result: HKDC1 inh, Tb hexokinase, PfG6PD inh, PHOSPHO1 inh)
O=C(Nc1ccc2c(c1)Cc1ccccc1-2)c1ccncc1	none
Fc1ccc(-c2cc3nc4c(c(N5CCOCC5)n3n2)CCCC4)cc1	EP2 modulator 74!
CCOC(=O)CNC(=O)CSc1nc2c(c(=O)n(C)c(=O)n2C)n1Cc1ccccc1	none (no result: HKDC1 inh, Tb hexokinase, PfG6PD inh, PHOSPHO1 inh)
C=CCOC(=O)c1sc(NC(=O)COc2c(C)cc(C)cc2C)nc1C	none (no result: HKDC1 inh, Tb hexokinase, PfG6PD inh, PHOSPHO1 inh)
CCCN1/C(=C2/SC(=S)N(CC)C2=O)C=Cc2ccccc21	EP2 modulator 63
S=c1[nH]nc(C2CCCCC2)n1/N=C/c1ccc(Br)s1	EP2 modulator 63
CN1CCN(/C=N/c2sc3c(c2C#N)CCCCC3)CC1	none
CCCNC(=O)CSc1nc(C2CCCCC2)nc2ccccc12	none (no result: HKDC1 inh, Tb hexokinase, PfG6PD inh, PHOSPHO1 inh)
CC(C)C(=O)Nc1nnc(CCN2CCCCC2)s1	none
O=C(C#Cc1ccccc1)c1cccc([N+](=O)[O-])c1	HKDC1 inh 37
O=C(O)[C@@H](Br)[C@@H](Br)c1ccccc1[N+](=O)[O-]	PGE2 EP2 inh 41 (no result: HKDC1 inh, Tb hexokinase, PfG6PD inh, PHOSPHO1 inh)
CCn1c(-c2cc(-c3ccc(OC(C)C)cc3)nc3ccccc23)n[nH]c1=S	PHOSPHO1 inh 97
CN(C)S(=O)(=O)c1ccc(-c2csc(N/N=C/c3ccc(O)cc3)n2)cc1	PGE2 EP2 inh 104
O=C(O)CC(NC(=O)C12CC3CC(CC(C3)C1)C2)c1ccc(F)cc1 (stereo not drawn)	none (no result: Tb hexokinase, EP2 modulator, PGE2 EP2 inh)
CC(C)CNc1nc2c(c(=O)n(C)c(=O)n2C)n1Cc1cccc(Br)c1	EP2 modulator 62
CCc1c(C(C)S(=O)(=O)c2ccc(C)cc2)[nH]c(=O)n1-c1ccc(C)cc1 (stereo not drawn)	PHOSPHO1 inh 90
CCOC(=O)C1=C(N)OC2=C(C(=O)CC(C)(C)C2)C1c1ccco1 (stereo not drawn)	none
CCCN1C2CCCC1CC(NC(=S)Nc1ccc(OC)cc1OC)C2 (stereo not drawn)	none (no result: HKDC1 inh, Tb hexokinase, PfG6PD inh, PHOSPHO1 inh)
CCOC(=O)COc1ccc2ccccc2c1/C=C/[N+](=O)[O-]	none
c1c2c(cc3sc(N4CCOCC4)nc13)OCO2	PHOSPHO1 inh 93
Cc1ccc(-c2nc(NCc3ccco3)c3ccccc3n2)cc1	none
COc1ccc(CNC(=O)CSc2nc3cc4c(cc3cc2C)OCCO4)cc1	none (no result: HKDC1 inh, Tb hexokinase, PfG6PD inh, PHOSPHO1 inh)
Cc1ccc(/C=C2\SC(=S)N(Cc3ccccc3)C2=O)o1	PHOSPHO1 inh 67
Cn1c(SCC(=O)c2ccc(O)c(O)c2)nnc1-c1ccccc1	none (no result: Tb hexokinase, EP2 modulator, PGE2 EP2 inh)
CCn1c(C)c(C(C)=O)c(N2CCN(c3cccc(Cl)c3)CC2)nc1=S	PHOSPHO1 inh 76
O=[N+]([O-])c1ccc(Cl)c(/C=N/n2c(C3CCCCC3)n[nH]c2=S)c1	PHOSPHO1 inh 103

From PubChem BioAssay
